Results gathered from unrelated publications.
Compare with care: the assays were run in different laboratories.
Target: Megakaryocyte-associated tyrosine-protein kinase (MATK, Homo sapiens, UniProt P42679)
One construct used (P42679 1-507): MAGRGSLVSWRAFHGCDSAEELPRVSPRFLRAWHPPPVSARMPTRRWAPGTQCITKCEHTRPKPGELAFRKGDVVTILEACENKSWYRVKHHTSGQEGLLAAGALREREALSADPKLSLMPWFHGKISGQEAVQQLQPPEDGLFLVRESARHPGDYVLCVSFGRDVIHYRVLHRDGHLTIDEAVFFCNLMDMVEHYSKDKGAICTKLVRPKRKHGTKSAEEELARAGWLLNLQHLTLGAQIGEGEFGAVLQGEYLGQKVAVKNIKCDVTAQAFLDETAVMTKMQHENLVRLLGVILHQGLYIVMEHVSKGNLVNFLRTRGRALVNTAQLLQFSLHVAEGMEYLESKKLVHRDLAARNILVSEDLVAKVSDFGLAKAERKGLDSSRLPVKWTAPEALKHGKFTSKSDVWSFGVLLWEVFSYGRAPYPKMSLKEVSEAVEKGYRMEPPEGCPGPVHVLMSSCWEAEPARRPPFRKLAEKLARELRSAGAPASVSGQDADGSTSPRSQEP

`COc1cc(Nc2ncc(F)c(Nc3ccc4c(n3)NC(=O)C(C)(C)O4)n2)cc(OC)c1OC` has an inhibition of 70% (binding, competition with immobilised ligand; 10 µM).
With `CC(C)(C)c1cc(C=C(C#N)C#N)cc(Br)c1O` the remaining activity was 102% (enzyme activity, inhibitor; 0.5 µM).
`Cn1cc(-c2cc(F)cc(N3CCn4c(cc5c4CCCC5)C3=O)c2CO)cc(Nc2ccc(N3CCN(C4COC4)CC3)cn2)c1=O` gave an inhibition of 9% (enzyme activity, inhibitor; 0.1 µM).
`Cn1cncc1[C@](O)(COc1ccc(C#N)cc1-c1ccc(OC(F)(F)F)cc1)c1ccc(C#N)cc1` has a remaining binding of 98% (cell-free assay, competition with immobilised ligand; 1 µM).
For `Cn1cc(-c2cccc(N3CCc4c(sc5c4CC(C)(C)C5)C3=O)c2CO)cc(Nc2ccncn2)c1=O`, the inhibition was 4% (enzyme activity, inhibitor; 1 µM).
With `Nc1ncc(-c2nc(N3CCOCC3)nc(N3CCOCC3)n2)c(C(F)F)n1` the remaining binding was 100% (binding, competition with immobilised ligand; 10 µM).
The remaining signal of `O=c1[nH]c2ccccc2n1C1CCN(Cc2ccc(-c3[nH]c4cc5ncnc5cc4nc3-c3ccccc3)cc2)CC1` is reported as 102% (cell-free assay; 0.5 µM).
For `Cc1nn(C)cc1-c1nc2c(N3CCN(Cc4ccc(Cl)cc4)CC3)c(Cl)cnc2[nH]1`, the remaining binding was 82% (binding, competition with immobilised ligand; 1 µM).
`COc1ncccc1-c1cnn2ccc(N3CCN(C(=O)OC(C)C)CC3)nc12` has a remaining binding of 46% (binding, competition with immobilised ligand; 1 µM).
